Measurements published in ChEMBL document CHEMBL5137029, “Chemically Tuning Resveratrol for the Effective Killing of Gram-Positive Pathogens” (J Nat Prod, 2022).
Values after ≈ are worked out from the molar mass of the structure shown. Active and inactive are the calls of the source. The calls are words filed in the database; no cut-off is given here.

Key:
[1] = Cytotoxicity against human MRC5 cells assessed as cellular metabolism incubated for 72 hrs by MTT assay; type: toxicity, cell-based
Procedure, shortened: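 MRC-5 cells in DMEM (1 g/L glucose) with 10% heat-inactivated FBS, 2 mM glutamine, penicillin/streptomycin, at 37 °C, 5% CO2. 5 × 10^3 cells/well seeded with increasing compound concentrations, 72 h. MTT added for 4 h, formazan dissolved in DMSO, A570 read. Sigmoidal fit for 50% growth reduction vs untreated; three independent experiments in triplicate.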

Bacillus cereus [2] = assay: Antibacterial activity against Bacillus cereus ATCC 10987 incubated for 20 hrs by CLSI based broth microdilution method; type: functional
[3] = (§1) Hemolytic activity in human erythrocytes at […] incubated for 1 hrs; type: toxicity, cell-based, Erythrocyte; settings: erythrocytes, read-out: Activity
[4] = Antibacterial activity against Clostridium-ihumii AP5 incubated for 24 hrs by CLSI based broth microdilution method; type: functional
Clostridium beijerinckii = assay: Antibacterial activity against Clostridium beijerinckii B504 incubated for 24 hrs by CLSI based broth microdilution method; type: functional
Enterococcus faecalis [5] = assay: Antibacterial activity against Enterococcus faecalis LMG 08222 incubated for 20 hrs by CLSI based broth microdilution method; type: functional
Clostridioides difficile = assay: Antibacterial activity against Clostridium difficile CECT531 incubated for 24 hrs by CLSI based broth microdilution method; type: functional
Clostridium botulinum = assay: Antibacterial activity against Clostridium botulinum CECT551 incubated for 24 hrs by CLSI based broth microdilution method; type: functional
Bacillus cereus [6] = assay: Antibacterial activity against Bacillus cereus ATCC 14579 incubated for 20 hrs by CLSI based broth microdilution method; type: functional
Staphylococcus aureus [7] = assay: Antibacterial activity against Staphylococcus aureus LMG 10147 incubated for 20 hrs by CLSI based broth microdilution method; type: functional
Enterococcus faecalis [8] = assay: Antibacterial activity against Enterococcus faecalis LMG 16216 incubated for 20 hrs by CLSI based broth microdilution method; type: functional
Clostridium perfringens = assay: Antibacterial activity against Clostridium perfringens CECT376 incubated for 24 hrs by CLSI based broth microdilution method; type: functional
Enterococcus faecalis [9] = assay: Antibacterial activity against Enterococcus faecalis V583 incubated for 20 hrs by CLSI based broth microdilution method; type: functional
Clostridium tetani = assay: Antibacterial activity against Clostridium tetani CECT 4629 incubated for 24 hrs by CLSI based broth microdilution method; type: functional
Staphylococcus aureus [10] = assay: Antibacterial activity against Staphylococcus aureus LMG 8224 incubated for 20 hrs by CLSI based broth microdilution method; type: functional
Staphylococcus aureus [11] = assay: Antibacterial activity against Staphylococcus aureus LMG 15975 incubated for 20 hrs by CLSI based broth microdilution method; type: functional
Erythrocyte = assay: as §1; type: toxicity, cell-based; settings: erythrocyte, 1 h, […]
Bacillus cereus [12] = assay: Bactericidal activity against Bacillus cereus ATCC 10987 at 16 uM measured upto 24 hrs by CLSI based broth microdilution method; type: functional, organism-based
Procedure, shortened: (§2)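 Each well then used as a 10% inoculum into fresh cMHB and incubated at 37 °C for 24 h. No regrowth in the MIC range was scored bactericidal, regrowth bacteriostatic. Triplicate.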

Bacillus cereus [13] = assay: Inhibition of electron transport chain in Bacillus cereus ATCC 10987 by measuring reduction of resazurin upto 120 min by resazurin dye based assay; settings: DDE = dose-dependent effect
Procedure, shortened: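 B. cereus grown in LB to OD600 1, washed and resuspended in cMHB at OD600 0.2 with 100 μg/mL resazurin. Compounds added at the indicated concentrations; resorufin fluorescence (ex/em 550/590 nm) read every 5 min for 125 min. CCCP at 400, 200, 100 μM positive control; untreated cells and medium with resazurin negative controls; triplicate.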

Bacillus cereus [14] = assay: Antibacterial activity against Bacillus cereus ATCC 10987 assessed as membrane potential change at 0.5 to 2X MIC incubated for 20 mins by DiSC3(5) staining based assay; type: functional, organism-based
Procedure, shortened: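 B. cereus grown in LB to OD600 1, washed in glucose-HEPES pH 7.4, OD600 0.5, loaded with 2 μM DiSC3(5) for 20 min at 37 °C for baseline. […] Gramicidin S positive control; untreated cells and dye-only medium negative controls; triplicate.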

Bacillus cereus [15] = assay: Antibacterial activity against Bacillus cereus ATCC 10987 assessed as decrease in membrane integrity at 2x MIC incubated for 18 hrs by propidium iodide staining assay; type: functional, organism-based
Procedure, shortened: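 B. cereus grown 18 h in LB at 37 °C, washed in 5 mM HEPES pH 7.4 + 5 mM glucose, OD600 0.5, loaded with 10 μg/mL propidium iodide for 10 min. […] Gramicidin S positive control; triplicate.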

Bacillus cereus [16] = assay: Antibacterial activity against Bacillus cereus ATCC 10987 assessed as reduction in intracellular ATP levels at 100 uM measured upto 120 min by BacTiter-Glo luminescent cell viability assay; type: functional, organism-based
Procedure, shortened: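 B. cereus ATCC10987 was grown in LB at 37 °C to OD600 1, washed three times in G-HEPES, and resuspended in cMHB at OD600 0.25. Cells were exposed at 37 °C to compounds at 32 μM or to CCCP (100 μM, positive control). At 30, 60 and 120 min, BacTiter-Glo luminescence was read. ATP was normalised to OD600 and expressed as % of untreated cells. Run in triplicate.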

Enterococcus faecalis [17] = assay: Bactericidal activity against Enterococcus faecalis V583 at 16 uM measured upto 24 hrs by CLSI based broth microdilution method; type: functional, organism-based; procedure, shortened: as §2
[18] = Selectivity index, ratio of IC50 for cytotoxicity against human MRC5 cells to MIC for antibacterial activity against Bacillus cereus; type: toxicity, cell-based; settings: read-out: Selectivity Index
Escherichia coli [19] = assay: Antimicrobial activity against Escherichia coli LMG […] in presence of outer membrane disturbing peptide L-11 incubated for 20 hrs by CLSI based broth microdilution method; type: functional
Staphylococcus aureus [20] = assay: Bactericidal activity against Staphylococcus aureus LMG 8224 at 16 uM measured upto 24 hrs by CLSI based broth microdilution method; type: functional, organism-based; procedure, shortened: as §2
Staphylococcus aureus [21] = assay: Bactericidal activity against Staphylococcus aureus LMG 8224 measured upto 24 hrs by CLSI based broth microdilution method; type: functional; procedure, shortened: as §2
Enterococcus faecalis [22] = assay: Bactericidal activity against Enterococcus faecalis V583 measured upto 24 hrs by CLSI based broth microdilution method; type: functional; procedure, shortened: as §2
Escherichia coli [23] = assay: Antimicrobial activity against Escherichia coli LMG […] incubated for 20 hrs by CLSI based broth microdilution method; type: functional
[24] = Selectivity index, ratio of IC50 for cytotoxicity against human MRC5 cells to MIC for antibacterial activity against Staphylococcus aureus; type: toxicity, cell-based; settings: read-out: Selectivity Index
[25] = Selectivity index, ratio of IC50 for cytotoxicity against human MRC5 cells to MIC for antibacterial activity against Clostridium tetani; type: toxicity, cell-based; settings: read-out: Selectivity Index
Bacillus cereus [26] = assay: Bactericidal activity against Bacillus cereus ATCC 10987 measured upto 24 hrs by CLSI based broth microdilution method; type: functional; procedure, shortened: as §2
[27] = Selectivity index, ratio of IC50 for cytotoxicity against human MRC5 cells to MIC for antibacterial activity against Enterococcus faecalis; type: toxicity, cell-based; settings: read-out: Selectivity Index

| Compound | IC50 at 72 h [1] [µM] | MIC (Bacillus cereus [2]) [µM] | hemolysis at 1 h, […] [3] [%] | MIC [4] [µM] | MIC (Clostridium beijerinckii) [µM] | MIC (Enterococcus faecalis [5]) [µM] | MIC (Clostridioides difficile) [µM] | MIC (Clostridium botulinum) [µM] | MIC (Bacillus cereus [6]) [µM] | MIC (Staphylococcus aureus [7]) [µM] | MIC (Enterococcus faecalis [8]) [µM] | MIC (Clostridium perfringens) [µM] | MIC (Enterococcus faecalis [9]) [µM] | MIC (Clostridium tetani) [µM] | MIC (Staphylococcus aureus [10]) [µM] | MIC (Staphylococcus aureus [11]) [µM] | Activity (Bacillus cereus [12]) | inhibition (Bacillus cereus [13]) | Activity (Bacillus cereus [14]) | Activity (Bacillus cereus [15]) | further results |
| --- | --- | --- | --- | --- | --- | --- | --- | --- | --- | --- | --- | --- | --- | --- | --- | --- | --- | --- | --- | --- | --- |
| CC[Si](CC)(CC)Oc1cc(O)cc(/C=C/c2ccc(O)cc2)c1 | 21.3 |  |  |  |  |  |  |  |  |  |  |  |  |  |  |  |  |  |  |  |  |
| CC(C)(C)[Si](C)(C)Oc1cc(O)cc(/C=C/c2ccc(O)cc2)c1 | 2.7 | 16 (≈ 5.48 µg/mL) | 18.4 | 32 (≈ 11 µg/mL) | 26.6 (≈ 9.11 µg/mL) | 8 (≈ 2.74 µg/mL) | 26.6 (≈ 9.11 µg/mL) | 16 (≈ 5.48 µg/mL) | 16 (≈ 5.48 µg/mL) | 16 (≈ 5.48 µg/mL) | 16 (≈ 5.48 µg/mL) | 32 (≈ 11 µg/mL) | 16 (≈ 5.48 µg/mL) | 6.6 (≈ 2.26 µg/mL) | 16 (≈ 5.48 µg/mL) | 16 (≈ 5.48 µg/mL) |  |  |  |  |  |
| CCCCOc1cc(/C=C/c2ccc(OS(=O)(=O)O)cc2)cc(OS(=O)(=O)O)c1 |  |  |  |  |  |  |  |  |  |  |  |  |  |  |  |  | Active | Dde | Active | Active | Activity (Erythrocyte): Non-Toxic |
| N#CC(C#N)=NNc1cccc(Cl)c1 |  |  |  |  |  |  |  |  |  |  |  |  |  |  |  |  |  |  |  |  | Activity (Bacillus cereus [16]): Active |
| CC(C)(C)[Si](C)(C)Oc1ccc(/C=C/c2cc(O)cc(O)c2)cc1 | 15.5 | 8 (≈ 2.74 µg/mL) | 12.7 | 16 (≈ 5.48 µg/mL) | 10.6 (≈ 3.63 µg/mL) | 6.6 (≈ 2.26 µg/mL) | 21.3 (≈ 7.3 µg/mL) | 13.3 (≈ 4.56 µg/mL) | 4 (≈ 1.37 µg/mL) | 8 (≈ 2.74 µg/mL) | 8 (≈ 2.74 µg/mL) | 13.3 (≈ 4.56 µg/mL) | 8 (≈ 2.74 µg/mL) | 5.3 (≈ 1.82 µg/mL) | 8 (≈ 2.74 µg/mL) | 8 (≈ 2.74 µg/mL) | Active | Dde | Active | Active | Activity (Enterococcus faecalis [17]): Active; selectivity ratio [18]: 2; MIC (Escherichia coli [19]): 13.3 µM; Activity (Staphylococcus aureus [20]): Active; MIC (Staphylococcus aureus [21]): 32 µM (≈ 11 µg/mL); MIC (Enterococcus faecalis [22]): 32 µM (≈ 11 µg/mL); MIC (Escherichia coli [23]): > 128 µM; selectivity ratio [24]: 2; selectivity ratio [25]: 2; MIC (Bacillus cereus [26]): 32 µM (≈ 11 µg/mL); selectivity ratio [27]: 2 |
